The values that follow come from ChEMBL document CHEMBL1148286.

The target in assay [1] is Transthyretin (Homo sapiens) (UniProt P02766). The experiment in a line: Transthyretin (TTR) amyloidogenesis inhibition activity by employing an acid-mediated (pH 4.4) WTTTR amyloid fibril formation assay, at 7.2 uM conc. The assay is classed as functional. A digest of the protocol:
(§1)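 WT TTR (3.6 µM tetramer) in 10 mM phosphate, 100 mM KCl, 1 mM EDTA pH 7.6, preincubated 30 min at 25 °C with compound from DMSO stock. Acidified to pH 4.4 with acetate buffer, then held 72 h at 37 °C without agitation. Turbidity read at 350 and 400 nm after vortexing. Expressed as % of the no-inhibitor control; triplicate.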

Assay [2] has the same target. The assay is described as follows: Ability to bind TTR selectively over all other proteins in human blood plasma (equiv bound). The format is cell-free. A digest of the protocol: (§2)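 Human blood plasma (1.0 mL) incubated with compound from 1.44 mM DMSO stock (final 10.8 µM) at 37 °C for 24 h with rocking. Pre-cleared with quenched sepharose, then TTR captured on anti-TTR antibody sepharose at 4 °C, washed with TSA/0.05% saponin and TSA. Eluted with 100 mM triethylamine pH 11.5. Ligand:TTR stoichiometry measured by reverse-phase HPLC (maximum 2 per tetramer).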

Assay [3] shares this target. The assay is described as follows: Transthyretin (TTR) amyloidogenesis inhibition activity by employing an acid-mediated (pH 4.4) WTTTR amyloid fibril formation assay, at 3.6 uM conc. The format is functional. The procedure, abridged:
as §1

The target is the same in assay [4]. The experiment in a line: Ability to bind TTR selectively over all other proteins in human blood plasma (equiv bound); None observed. The assay is classed as cell-free. The procedure, abridged: as §2
Assay [5] has the same target. The experiment in a line: The second dissociation constant for binding to WT TTR determined by isothermal titration calorimetry (25 C, pH 8.0). (In ITC the heat of successive injections is recorded.)
For assay [6] the target is unchanged. The experiment in a line: The first dissociation constant for binding to WT TTR determined by isothermal titration calorimetry (25 C, pH 8.0).

Take `O=Cc1ccc(-c2cc(Cl)cc(Cl)c2)cc1`: in assay [1], the Fibril formation came to 25.4%.
`Oc1cccc(-c2cc(F)cc(F)c2)c1`: the Fibril formation in assay [1] was determined as 10.2%; in assay [3] it was 40.9%. Further, the Plasma selectivity in assay [2] amounted to 0.18.
As for `COc1ccc(-c2ccc(F)cc2F)cc1C(=O)O`, the Fibril formation in assay [1] came out at 69.9%.
On the same count and under the same terms, as for `O=Cc1ccc(-c2cc(F)cc(F)c2)cc1`, the figure is 69.6%.
Turning to `O=C(O)c1cc(-c2ccccc2)ccc1O`, the Plasma selectivity result in assay [4] is on record as “None observed”. Further, the values for the Fibril formation in assay [1] and in assay [3] were 15.4% and 47.4%, respectively.
Take `Oc1cccc(-c2ccc(F)cc2F)c1`: the Fibril formation in assay [1] was 31.5%.
Same read-out and setting: as for `Oc1cccc(-c2ccccc2)c1`, the figure is 61.2%.
As for `O=C(O)c1ccc(-c2ccccc2F)cc1`, the results for the Fibril formation in assay [1] and in assay [3] were 4.8% and 32.4%, respectively. Besides, the Plasma selectivity in assay [2] is 0.08.
In the case of `O=Cc1ccccc1-c1cc(Cl)cc(Cl)c1`, the Fibril formation in assay [1] came out at 7.1%; in assay [3] it was 34.5%. In assay [2], the Plasma selectivity was 1.96.
In the case of `Oc1ccc(-c2ccccc2F)cc1`, the Fibril formation in assay [1] turned out to be 19.6%.
Regarding `O=C(O)c1cccc(-c2c(F)cccc2F)c1`, the Fibril formation in assay [1] is 6.7%; in assay [3], 35.1%. Also, the Plasma selectivity in assay [2] turned out to be 0.29.
For the compound `O=C(O)c1ccc(-c2c(F)cccc2F)cc1`, the figures for the Fibril formation in assay [1] and in assay [3] were 4.5% and 28.5%, respectively. Further, the Kd2 in assay [5] was 1300 nM.
As for `Fc1cc(F)cc(-c2ccccc2)c1`, the Fibril formation in assay [1] stood at 100%.
For the compound `O=C(O)c1cccc(-c2ccc(F)cc2F)c1`, the Plasma selectivity result in assay [4] was “None observed”. Moreover, the Fibril formation in assay [1] stood at 9.1%; in assay [3], 39.4%.
Consider `OCc1cccc(-c2cc(Cl)cc(Cl)c2)c1`, for which the Fibril formation in assay [1] amounted to 3.3%; in assay [3] it was 30%. In addition, the Plasma selectivity in assay [2] came out at 0.89.
The compound `OCc1cccc(-c2ccccc2)c1` displayed a Fibril formation in assay [1] of 85.5%.
Same read-out and setting: as for `Oc1ccc(-c2cc(F)cc(F)c2)cc1`, the figure is 16.4%.
Take `Oc1cccc(-c2ccccc2F)c1`: the Fibril formation in assay [1] is 19.5%.
On the same count and under the same terms, to `OCc1ccccc1-c1ccccc1` belongs 81%; to `Fc1ccccc1-c1ccccc1`, 99.4%.
Turning to `O=C(O)c1cc(-c2ccc(Cl)cc2Cl)ccc1O`, the values for the Fibril formation in assay [1] and in assay [3] were 3.6% and 29.9%, respectively. For the same compound, in assay [2], the Plasma selectivity is 0.27.
The like results for `O=C(O)c1cccc(-c2cc(Cl)cc(Cl)c2)c1` were, in that order, 3%, 32.7% and 0.8.
The compound `O=Cc1cccc(-c2cc(F)cc(F)c2)c1` returned a Fibril formation in assay [1] of 64.3%.
In the case of `O=C(O)c1ccc(-c2cc(Cl)cc(Cl)c2)cc1`, the Fibril formation came out at 4.9% in assay [1] and 41.2% in assay [3]. Besides, the Plasma selectivity in assay [2] worked out at 1.56.
The like results for `O=C(O)c1ccc(-c2ccc(F)cc2F)cc1` were, in that order, 2.6%, 32.6% and 0.2.
For the compound `O=Cc1ccc(-c2ccccc2)cc1`, the Fibril formation in assay [1] was found to be 93.5%.
Turning to `O=C(O)c1cccc(-c2ccccc2F)c1`, the figures for the Fibril formation in assay [1] and in assay [3] were 9.8% and 39.4%, respectively. In assay [2], the Plasma selectivity entry is reported as “None observed”.
In the case of `O=C(O)c1cc(-c2ccc(F)cc2F)ccc1O`, the figures for the Fibril formation in assay [1] and in assay [3] were 3.4% and 37%, respectively.
Turning to `O=C(O)c1ccc(-c2ccccc2)cc1`, the Fibril formation worked out at 14.3% in assay [1] and 51.5% in assay [3]. For the same compound, the Plasma selectivity in assay [2] was determined as 0.08.
Take `O=Cc1cccc(-c2ccccc2)c1`: the Fibril formation in assay [1] was 35.4%.
Consider `O=C(O)c1ccc(-c2cc(F)cc(F)c2)cc1`, for which the Kd1 in assay [6] was determined as 9 nM. Also, the Fibril formation is 3.7% in assay [1] and 35.7% in assay [3]. Also, in assay [2], the Plasma selectivity was found to be 1.27. In addition, the Kd2 in assay [5] is 1100 nM.
For the compound `O=C(O)c1ccc(-c2cc(F)c(O)c(F)c2)cc1`, the figures for the Fibril formation in assay [1] and in assay [3] were 3.4% and 31.7%, respectively. For the same compound, the Plasma selectivity in assay [2] worked out at 0.07.
Turning to `O=C(O)c1cccc(-c2cc(Cl)c(O)c(Cl)c2)c1`, the Fibril formation came out at 4.4% in assay [1] and 25.5% in assay [3]. In assay [2], the Plasma selectivity was 0.12.
Compound `Oc1ccc(-c2ccc(F)cc2)cc1` registered a Fibril formation in assay [1] of 53.1%.
Still for that read-out and setting: to `Oc1cccc(-c2ccc(F)cc2)c1` belongs 46.3%.
The same measure, in the same setting: as for `O=C(O)c1cccc(-c2ccc(F)cc2)c1`, the figure is 15.7%.
With `O=Cc1cccc(-c2cc(Cl)cc(Cl)c2)c1`, the Fibril formation in assay [1] came to 4.4%; in assay [3] it was 30.6%. Besides, in assay [2], the Plasma selectivity is 1.3.
`Oc1ccc(-c2ccc(F)cc2F)cc1` returned a Fibril formation in assay [1] of 32.4%.
The same measure, in the same setting: to `O=C(O)c1ccccc1-c1cc(Cl)cc(Cl)c1` belongs 45.4%; to `O=C(O)c1cccc(-c2ccccc2)c1`, 30.8%.
With `OCc1ccc(-c2cc(Cl)cc(Cl)c2)cc1`, the figures for the Fibril formation in assay [1] and in assay [3] were 5.9% and 38.9%, respectively. In addition, the Plasma selectivity in assay [2] came to 0.54.
On to `Clc1cc(Cl)cc(-c2ccccc2)c1`, for which the Fibril formation in assay [1] was determined as 52.2%.
For the compound `O=C(O)c1cc(-c2ccc(F)cc2)ccc1O`, the Fibril formation came out at 2.6% in assay [1] and 38.7% in assay [3]. Moreover, in assay [2], the Plasma selectivity came out at 0.09.
Turning to `OCc1ccccc1-c1cc(Cl)cc(Cl)c1`, the Plasma selectivity result in assay [4] was “None observed”. Further, the Fibril formation in assay [1] stood at 7.7%; in assay [3], 33.6%.
In assay [1], `O=C(O)c1ccc(-c2ccc(F)cc2)cc1` showed a Fibril formation of 13.3%.
Still for that read-out and setting: as for `OCc1ccc(-c2ccccc2)cc1`, the figure is 100%.
The same measure, in the same setting: to `O=Cc1ccccc1-c1ccccc1` belongs 72.5%; to `Fc1ccc(-c2ccccc2)c(F)c1`, 100%.
The same measure, in the same setting: as for `COC(=O)c1cc(-c2ccc(F)cc2F)ccc1O`, the figure is 38.5%; as for `Fc1ccc(-c2ccccc2)cc1`, 100%.
As to `O=C(O)c1ccc(-c2cc(Cl)c(O)c(Cl)c2)cc1`, the Fibril formation in assay [1] was 3.8%; in assay [3], 25.8%. Moreover, the Plasma selectivity in assay [2] worked out at 0.26.
The like results for `O=C(O)c1cc(-c2cc(F)cc(F)c2)ccc1O` were, in that order, 1%, 35.5% and “None observed”.
Taken in the same sequence, the figures for `O=C(O)c1cc(-c2ccccc2F)ccc1O` were 2.5%, 38.7% and 0.07.
Taken in the same sequence, the figures for `O=C(O)c1cccc(-c2cc(F)c(O)c(F)c2)c1` were 3.5%, 38.5% and “None observed”.
For `O=C(O)c1cccc(-c2cc(F)cc(F)c2)c1`, the Fibril formation in assay [1] was 5.6%; in assay [3], 35.7%. Besides, in assay [2], the Plasma selectivity turned out to be 0.23.
